Reference: ChEMBL document CHEMBL1131206, “Synthesis, anticonvulsant activity, and structure-activity relationships of sodium channel blocking 3-aminopyrroles” (J Med Chem, 1998)

Columns and labels:
[1] = tested on: Rattus norvegicus; assay: Anticonvulsant activity was measured by maximal electroshock seizure test in rat by po administration; No effective response; type: functional, organism-based
Outline: (§1)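 Maximal electroshock test in male albino Sprague–Dawley rats (100 g) after oral dosing, run at the previously determined time of peak effect. At least eight rats per group received various doses until at least two points lay between 0% and 100% protection. ED50 with 95% confidence interval was calculated. Single-dose entries report percent protection at that dose.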

[2] = tested on: Mus musculus; assay: Anticonvulsant activity was measured by maximal electroshock seizure test in mice by ip administration; No effective response; type: functional, organism-based
Outline: (§2)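 Male albino CF No. 1 mice (18–25 g) were dosed ip and tested by maximal electroshock at the previously determined time of peak effect. Groups of at least eight mice received various doses until at least two points fell between 0% and 100% protection. ED50 and its 95% confidence interval were calculated. Single-dose entries give protection percentage at the indicated dose.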

[3] = tested on: Mus musculus; assay: Minimal motor impairment activity of the compound was measured by Rotarod test in mice by ip administration; No effective response; type: functional, organism-based
Outline: (§3)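 Rotorod neurotoxicity test in male albino CF No. 1 mice dosed ip, run at the time of peak effect. Impairment was defined as failure to keep equilibrium for 60 s in each of three trials on the rotating rod. With groups of at least eight mice across various doses, the median motor-impairing dose and its 95% confidence interval were calculated.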

[4] = tested on: Rattus norvegicus; assay: Minimal motor impairment activity of the compound was measured by […] in rat by po administration; No effective response; type: functional, organism-based
Outline: (§4)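 Minimal motor impairment in male Sprague–Dawley rats (100 g) after oral dosing was judged at the time of peak effect. The criterion was overt ataxia, abnormal gait and stance, and/or loss of placing response and muscle tone. Groups had at least eight rats across various doses, and the median impairing dose with its 95% confidence interval was calculated.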

[5] = tested on: Rattus norvegicus; assay: Minimal motor impairment activity by Rotarod test in rat following p.o. administration.; type: functional; conditions: po; outline: as §4
[6] = tested on: Rattus norvegicus; assay: Anticonvulsant activity in corneal kindled rats was determined when 75 mg/kg was administered orally; type: functional; conditions: route oral
Outline: (§5)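 Corneally kindled male Sprague–Dawley rats (100 g), stimulated daily via corneal electrodes (8 mA, 60 Hz, 4 s) until 10 consecutive stage 5 seizures. Drug was dosed orally at 0.04 mL/10 g body weight. Seizure severity was scored after dosing, with abolition of the generalized stage 4/5 seizure (clonus, rearing and falling) as the endpoint.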

[7] = tested on: Mus musculus; assay: Minimal motor impairment activity by Rotarod test in mice following i.p. administration.; type: functional; conditions: ip; outline: as §3
[8] = tested on: Rattus norvegicus; assay: Anticonvulsant activity in corneal kindled rats was determined when 25 mg/kg was administered orally; type: functional; conditions: route oral; outline: as §5
[9] = tested on: Rattus norvegicus; assay: Anticonvulsant activity in corneal kindled rats was determined when 50 mg/kg was administered orally; type: functional; conditions: route oral; outline: as §5
[10] = tested on: Mus musculus; assay: Anticonvulsant activity was measured by maximal electroshock seizure test in mice by ip administration; type: functional; outline: as §2
[11] = tested on: Rattus norvegicus; assay: Anticonvulsant activity was measured by maximal electroshock seizure test in rat by po administration; type: functional; outline: as §1
[12] = Partition coefficient (logP); type: physicochemical; conditions: octanol/water
[13] = tested on: Rattus norvegicus; assay: Anticonvulsant activity in corneal kindled rats was determined when 100 mg/kg was administered orally; type: functional; conditions: route oral; outline: as §5
[14] = tested on: Rattus norvegicus; assay: Anticonvulsant activity was measured by maximal electroshock seizure test in rat by po administration at 50 mg/kg; type: functional; outline: as §1
[15] = tested on: Mus musculus; assay: Minimal motor impairment activity was measured by Rotarod test in mice by ip administration; type: functional; outline: as §3
[16] = tested on: Mus musculus; assay: Anticonvulsant activity was measured by maximal electroshock seizure test in mice by ip administration at 100 mg/kg; type: functional; conditions: route intraperitoneal; outline: as §2
[17] = tested on: Rattus norvegicus; assay: Minimal motor impairment activity was measured by Rotarod test in rat by po administration; type: functional; outline: as §4
[18] = tested on: Rattus norvegicus; assay: Anticonvulsant activity was measured by maximal electroshock seizure test in rat by po administration at 25 mg/kg; type: functional; outline: as §1
[19] = tested on: Rattus norvegicus; assay: Anticonvulsant activity in corneal kindled rats was determined when 20 mg/kg was administered orally; type: functional; conditions: route oral
Outline: (§6)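 Male Sprague–Dawley rats were kindled by daily corneal stimulation (8 mA, 60 Hz, 4 s) until they reached 10 consecutive stage 5 seizures (rearing and falling with clonus). The drug was then given orally, and seizure score was recorded as mean ± variation. Abolition of the generalized stage 4–5 seizure served as the endpoint.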

[20] = tested on: Rattus norvegicus; assay: Anticonvulsant activity in corneal kindled rats was determined when 10 mg/kg was administered orally; type: functional; conditions: route oral; outline: as §6
[21] = tested on: Rattus norvegicus; assay: Anticonvulsant activity in corneal kindled rats was determined when 80 mg/kg was administered orally; type: functional; conditions: route oral; outline: as §6
[22] = tested on: Rattus norvegicus; assay: Anticonvulsant activity in corneal kindled rats was determined when 40 mg/kg was administered orally; type: functional; conditions: route oral; outline: as §6
[23] = tested on: Mus musculus; assay: Anticonvulsant activity was measured by maximal electroshock seizure test in mice by ip administration at 30 mg/kg; type: functional; conditions: route intraperitoneal; outline: as §2
[24] = tested on: Mus musculus; assay: Anticonvulsant activity (ED50) was measured by maximal electroshock seizure test in mice by ip administration; No effective response; type: functional, organism-based; outline: as §2
[25] = tested on: Rattus norvegicus; assay: Anticonvulsant activity (ED50) was measured by maximal electroshock seizure test in rat by po administration; No effective response; type: functional, organism-based; outline: as §1
[26] = tested on: Rattus norvegicus; assay: Anticonvulsant activity was measured by maximal electroshock seizure test in rat by po administration at 50 mg/kg dose; type: functional; outline: as §1
[27] = tested on: Mus musculus; assay: Anticonvulsant activity was measured by maximal electroshock seizure test in mice by ip administration at 100 mg/kg dose; type: functional; conditions: route intraperitoneal; outline: as §2
[28] = tested on: Rattus norvegicus; assay: Anticonvulsant activity was measured by maximal electroshock seizure test in rat by po administration at 30 mg/kg; type: functional; outline: as §1
[29] = tested on: Rattus norvegicus; assay: Anticonvulsant activity in corneal kindled rats was determined when 75 mg/kg was administered intraperitoneally; type: functional; conditions: route intraperitoneal
Outline: (§7)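 Male Sprague–Dawley rats (100 g) kindled by daily corneal stimulation at 8 mA/60 Hz for 4 s until 10 consecutive stage 5 seizures (rearing and falling with clonus). Drug was given ip in 0.5% methyl cellulose in water at 0.04 mL/10 g body weight. Read-out was seizure score; abolition of the generalized (stage 4–5) seizure was the endpoint.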

[30] = tested on: Rattus norvegicus; assay: Anticonvulsant activity in corneal kindled rats was determined when 25 mg/kg was administered intraperitoneally; type: functional; conditions: route intraperitoneal; outline: as §7
[31] = tested on: Rattus norvegicus; assay: Anticonvulsant activity in corneal kindled rats was determined when 50 mg/kg was administered intraperitoneally; type: functional; conditions: route intraperitoneal; outline: as §7
[32] = tested on: Rattus norvegicus; assay: Anticonvulsant activity in corneal kindled rats was determined when 150 mg/kg was administered intraperitoneally; type: functional; conditions: route intraperitoneal; outline: as §7
[33] = tested on: Rattus norvegicus; assay: Anticonvulsant activity in corneal kindled rats was determined when 10 mg/kg was administered intraperitoneally; type: functional; conditions: route intraperitoneal; outline: as §7
[34] = tested on: Rattus norvegicus; assay: Anticonvulsant activity in corneal kindled rats was determined when 100 mg/kg was administered intraperitoneally; type: functional; conditions: route intraperitoneal; outline: as §7

SMILES	logP [12]	ED50 [5]	ED50 [7]	ED50 [10]	also measured
CCN1C(=O)c2c(N3CCOCC3)c(-c3ccc(Cl)cc3)cn2C1=O					ED50 [1]: No effective response; ED50 [2]: No effective response; ED50 [3]: No effective response; ED50 [4]: No effective response
COC(=O)c1[nH]cc(-c2ccc(Br)cc2)c1N1CCOCC1	3.8	> 500 mg/kg	166 mg/kg	27.8 mg/kg	Seizure score [6]: 1.7; Seizure score [8]: 4.3; Seizure score [9]: 3.7; ED50 [11]: 2.5 mg/kg; Seizure score [13]: 1.9
COC(=O)c1[nH]cc(-c2cccc(Br)c2)c1N1CCOCC1					Protection [14]: 75%; ED50 [15]: > 300 mg/kg; Protection [16]: 100%; ED50 [17]: > 50 mg/kg
Clc1ccc(-c2c[nH]cc2N2CCOCC2)cc1	3.2	> 200 mg/kg	115 mg/kg	62.1 mg/kg	ED50 [11]: 17.7 mg/kg
Clc1ccc(-c2cnoc2N2CCOCC2)cc1					ED50 [1]: No effective response; ED50 [2]: No effective response; ED50 [3]: No effective response; ED50 [4]: No effective response
COCCNC(=O)c1[nH]cc(-c2ccc(Cl)cc2)c1N1CCOCC1	3.3				
CC(=O)c1[nH]cc(-c2ccc(Cl)cc2)c1N1CCOCC1		> 100 mg/kg	335 mg/kg	72.6 mg/kg	ED50 [11]: 10.6 mg/kg
NC(=O)N1c2ccccc2C=Cc2ccccc21 [CARBAMAZEPINE]		361 mg/kg	47.8 mg/kg	9.9 mg/kg	Seizure score [19]: 4.5; Seizure score [20]: 4.8; Seizure score [21]: 2; ED50 [11]: 11.9 mg/kg; Seizure score [22]: 3.8
CC(C)COC(=O)c1[nH]cc(-c2ccc(Cl)cc2)c1N1CCOCC1					ED50 [1]: No effective response; ED50 [2]: No effective response; ED50 [3]: No effective response; ED50 [4]: No effective response
CN(C)C(=O)c1[nH]cc(-c2ccc(Cl)cc2)c1N1CCOCC1	3.1				
COC(=O)c1[nH]cc(-c2ccccc2C)c1N1CCOCC1	2.8	> 50 mg/kg	> 100 mg/kg		Protection [14]: 50%; Protection [16]: 60%
COC(=O)CCc1c(N2CCOCC2)c(-c2ccc(Cl)cc2)cn1C					ED50 [1]: No effective response; ED50 [2]: No effective response; ED50 [3]: No effective response; ED50 [4]: No effective response
COC(=O)c1[nH]cc(-c2ccc(Cl)cc2)c1N1CCOCC1	3.5	> 500 mg/kg	56.4 mg/kg	58.1 mg/kg	ED50 [11]: 11.4 mg/kg
CCOC(=O)c1[nH]cc(-c2ccc(Cl)cc2)c1N1CCOCC1	3.9	> 500 mg/kg	158 mg/kg	49.9 mg/kg	ED50 [11]: 7.9 mg/kg
Clc1ccc(-c2c[nH]nc2N2CCOCC2)cc1		> 50 mg/kg	300 mg/kg	47 mg/kg	Protection [14]: 100%
COC(=O)c1c(N2CCOCC2)c(-c2ccc(Cl)cc2)cn1C(=O)N1CCOCC1	3.1				
CCOC(=O)c1[nH]cc(-c2ccc(Cl)cc2)c1N1CCN(C)CC1		< 25 mg/kg	< 25 mg/kg		Protection [23]: 100%; Protection [28]: 100%
CCCNC(=O)c1[nH]cc(-c2ccc(Cl)cc2)c1N1CCOCC1	4.2				
O=C1NC(=O)C(c2ccccc2)(c2ccccc2)N1 [PHENYTOIN]		> 500 mg/kg	42.8 mg/kg	6.5 mg/kg	Seizure score [29]: 3.7; Seizure score [30]: 4.7; Seizure score [31]: 4.4; Seizure score [32]: 3; Seizure score [33]: 5; Seizure score [34]: 3
Cn1cc(-c2ccc(Cl)cc2)c(N2CCOCC2)c1	4.2				

Further lines, with some results ahead:

logP [12]	SMILES	ED50 [5]	ED50 [7]	ED50 [10]	also measured
3.5	COC(=O)c1c(N2CCOCC2)c(-c2ccc(Cl)cc2)cn1C(C)=O	> 250 mg/kg	35.4 mg/kg	33.1 mg/kg	ED50 [11]: 13.6 mg/kg
2.3	Cn1cc(-c2ccc(Cl)cc2)c(N2CCOCC2)c1C(=O)O				
1.8	O=C(O)c1[nH]cc(-c2ccc(Cl)cc2)c1N1CCOCC1	> 25 mg/kg	> 300 mg/kg		Protection [18]: 75%
3.7	C=CCNC(=O)c1[nH]cc(-c2ccc(Cl)cc2)c1N1CCOCC1				
2.4	NC(=O)c1[nH]cc(-c2ccc(Cl)cc2)c1N1CCOCC1	> 50 mg/kg	> 500 mg/kg	65 mg/kg	
3.3	COC(=O)c1[nH]cc(-c2ccc(Cl)cc2)c1N(C)CCN(C)C	> 50 mg/kg	< 30 mg/kg		Protection [14]: 100%; Protection [23]: 100%
4.4	COC(=O)c1[nH]cc(-c2ccc(Cl)cc2)c1N1CCN(c2ccccc2)CC1	> 500 mg/kg	> 500 mg/kg	175 mg/kg	ED50 [11]: 12.5 mg/kg
5.5	COC(=O)c1c(N2CCOCC2)c(-c2ccc(Cl)cc2)cn1C(=O)c1ccccc1	> 500 mg/kg	175 mg/kg	43.7 mg/kg	ED50 [11]: 14 mg/kg
3.3	CN1CCN(C(=O)c2[nH]cc(-c3ccc(Cl)cc3)c2N2CCOCC2)CC1	> 50 mg/kg	> 300 mg/kg		Protection [14]: 50%; ED50 [24]: No effective response
4.2	CCS(=O)(=O)n1cc(-c2ccc(Cl)cc2)c(N2CCOCC2)c1C(=O)OC				ED50 [24]: No effective response; ED50 [3]: No effective response; ED50 [25]: No effective response; ED50 [4]: No effective response
3.5	N#Cc1[nH]cc(-c2ccc(Cl)cc2)c1N1CCOCC1	> 50 mg/kg	> 300 mg/kg		Protection [26]: 100%; Protection [27]: 30%
3.1	O=C(c1[nH]cc(-c2ccc(Cl)cc2)c1N1CCOCC1)N1CCOCC1				
